# In ChEMBL document CHEMBL3351359, “Design and synthesis of novel 2,4-diaryl-5H-indeno[1,2-b]pyridine derivatives, and their evaluation of topoisomerase inhibitory activity and cytotoxicity” (Bioorg Med Chem, 2015):
# Tests used:
# [1] = biological target: DNA topoisomerase 2-alpha (Homo sapiens) (UniProt P11388); test: Inhibition of human recombinant topoisomerase-2 alpha assessed as conversion of super-coiled plasmid DNA pBR322 to relaxed DNA at 100 uM after 30 mins by ethidium bromide staining-based agarose gel electrophoresis relative to etoposide
# [2] = biological target: T1, DNA topoisomerase 1 (Homo sapiens) (UniProt P11387); test: Inhibition of human recombinant topoisomerase-1 assessed as conversion of super-coiled plasmid DNA pBR322 to relaxed DNA at 100 uM after 30 mins by ethidium bromide staining-based agarose gel electrophoresis relative to camptothecin
# T1 sequence (whole entry): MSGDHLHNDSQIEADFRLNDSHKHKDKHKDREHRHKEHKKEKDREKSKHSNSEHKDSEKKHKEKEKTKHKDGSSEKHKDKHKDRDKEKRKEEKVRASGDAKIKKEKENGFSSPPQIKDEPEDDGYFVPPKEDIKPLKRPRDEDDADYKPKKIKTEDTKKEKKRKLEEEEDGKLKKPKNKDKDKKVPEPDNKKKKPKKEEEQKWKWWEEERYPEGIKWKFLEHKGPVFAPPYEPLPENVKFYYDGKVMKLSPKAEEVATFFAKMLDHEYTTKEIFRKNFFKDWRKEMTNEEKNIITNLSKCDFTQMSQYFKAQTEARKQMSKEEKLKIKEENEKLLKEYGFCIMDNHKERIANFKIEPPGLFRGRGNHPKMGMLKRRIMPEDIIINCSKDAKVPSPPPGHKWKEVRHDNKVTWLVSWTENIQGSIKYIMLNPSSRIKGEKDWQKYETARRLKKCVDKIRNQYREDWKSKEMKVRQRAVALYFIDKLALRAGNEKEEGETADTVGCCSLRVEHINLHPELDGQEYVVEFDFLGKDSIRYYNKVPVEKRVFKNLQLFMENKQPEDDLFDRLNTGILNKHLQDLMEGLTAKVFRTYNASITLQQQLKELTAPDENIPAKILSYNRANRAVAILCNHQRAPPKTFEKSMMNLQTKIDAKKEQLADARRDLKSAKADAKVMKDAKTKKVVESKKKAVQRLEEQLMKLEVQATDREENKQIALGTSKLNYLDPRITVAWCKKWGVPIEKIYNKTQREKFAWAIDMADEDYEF
# MCF7 = test: Cytotoxicity against human MCF7 cells after 2 days by CCK-8 assay; format: functional, cell-based; conditions: MCF7, 48 h
# Outline: (§1)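 Cells seeded at 2~4 × 10^4 per well, grown overnight in medium with 10% FBS at 37 °C, 5% CO2. On day 2, after 4 h FBS starvation, medium replaced with medium containing graded compound concentrations. On day 4, CCK-8 added for 4 h, then absorbance read at 450 nm. IC50 from four-parameter logistic fit. Mean ± S.D. of three experiments, each run in triplicate.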
# [3] = biological target: DNA topoisomerase 2-alpha (Homo sapiens) (UniProt P11388); test: Inhibition of human recombinant topoisomerase-2 alpha assessed as conversion of super-coiled plasmid DNA pBR322 to relaxed DNA at 20 uM after 30 mins by ethidium bromide staining-based agarose gel electrophoresis (reference value: 46.7%)
# Outline: (§2)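 Supercoiled pBR322 (200 ng) incubated with 1 unit human topo IIα, with or without compound, for 30 min at 30 °C. Buffer: 10 mM Tris-HCl pH 7.9, 50 mM NaCl, 5 mM MgCl2, 1 mM EDTA, 1 mM ATP, 15 μg/mL BSA. Stopped with EDTA. Run on 1% agarose in TAE at 25 V for 4 h, stained with ethidium bromide, supercoiled DNA quantified under UV.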
# [4] = Cytotoxicity against human HCT15 cells after 2 days by CCK-8 assay; format: functional, cell-based; conditions: HCT-15, 48 h; outline: as §1
# [5] = biological target: DNA topoisomerase 2-alpha (Homo sapiens) (UniProt P11388); test: Inhibition of human recombinant topoisomerase-2 alpha assessed as conversion of super-coiled plasmid DNA pBR322 to relaxed DNA at 100 uM after 30 mins by ethidium bromide staining-based agarose gel electrophoresis (reference value: 87.8%); outline: as §2
# [6] = biological target: T1, DNA topoisomerase 1 (Homo sapiens); test: Inhibition of human recombinant topoisomerase-1 assessed as conversion of super-coiled plasmid DNA pBR322 to relaxed DNA at 100 uM after 30 mins by ethidium bromide staining-based agarose gel electrophoresis (reference value: 62.9%)
# Outline: (§3)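 Relaxation of supercoiled pBR322 (100 ng) by 0.4 units recombinant human topo I, with or without compound (20 mM DMSO stocks), for 30 min at 37 °C. Buffer: 10 mM Tris-HCl pH 7.9, 150 mM NaCl, 0.1% BSA, 1 mM spermidine, 5% glycerol. Stopped with sarcosyl. Run on 1% agarose in TAE at 15 V for 7 h, stained with ethidium bromide, bands quantified under UV.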
# DU-145 = test: Cytotoxicity against human DU145 cells after 2 days by CCK-8 assay; format: functional, cell-based; conditions: DU-145, 48 h; outline: as §1
# [7] = biological target: DNA topoisomerase 2-alpha (Homo sapiens) (UniProt P11388); test: Inhibition of human recombinant topoisomerase-2 alpha assessed as conversion of super-coiled plasmid DNA pBR322 to relaxed DNA at 100 uM after 30 mins by ethidium bromide staining-based agarose gel electrophoresis (reference value: 83.7%); outline: as §2
# HeLa = test: Cytotoxicity against human HeLa cells after 2 days by CCK-8 assay; format: functional, cell-based; conditions: 48 h; outline: as §1
# [8] = biological target: DNA topoisomerase 2-alpha (Homo sapiens) (UniProt P11388); test: Inhibition of human recombinant topoisomerase-2 alpha assessed as conversion of super-coiled plasmid DNA pBR322 to relaxed DNA at 20 uM after 30 mins by ethidium bromide staining-based agarose gel electrophoresis (reference value: 42.1%); outline: as §2
# [9] = biological target: T1, DNA topoisomerase 1 (Homo sapiens); test: Inhibition of human recombinant topoisomerase-1 assessed as conversion of super-coiled plasmid DNA pBR322 to relaxed DNA at 100 uM after 30 mins by ethidium bromide staining-based agarose gel electrophoresis (reference value: 51.5%); outline: as §3
# [10] = biological target: T1, DNA topoisomerase 1 (Homo sapiens); test: Inhibition of human recombinant topoisomerase-1 assessed as conversion of super-coiled plasmid DNA pBR322 to relaxed DNA at 100 uM after 30 mins by ethidium bromide staining-based agarose gel electrophoresis (reference value: 45.2%); outline: as §3
# [11] = biological target: DNA topoisomerase 2-alpha (Homo sapiens) (UniProt P11388); test: Inhibition of human recombinant topoisomerase-2 alpha assessed as conversion of super-coiled plasmid DNA pBR322 to relaxed DNA at 100 uM after 30 mins by ethidium bromide staining-based agarose gel electrophoresis (reference value: 32.4%); outline: as §2
# DNA topoisomerase 2-alpha (Homo sapiens), sequence (P11388 whole entry): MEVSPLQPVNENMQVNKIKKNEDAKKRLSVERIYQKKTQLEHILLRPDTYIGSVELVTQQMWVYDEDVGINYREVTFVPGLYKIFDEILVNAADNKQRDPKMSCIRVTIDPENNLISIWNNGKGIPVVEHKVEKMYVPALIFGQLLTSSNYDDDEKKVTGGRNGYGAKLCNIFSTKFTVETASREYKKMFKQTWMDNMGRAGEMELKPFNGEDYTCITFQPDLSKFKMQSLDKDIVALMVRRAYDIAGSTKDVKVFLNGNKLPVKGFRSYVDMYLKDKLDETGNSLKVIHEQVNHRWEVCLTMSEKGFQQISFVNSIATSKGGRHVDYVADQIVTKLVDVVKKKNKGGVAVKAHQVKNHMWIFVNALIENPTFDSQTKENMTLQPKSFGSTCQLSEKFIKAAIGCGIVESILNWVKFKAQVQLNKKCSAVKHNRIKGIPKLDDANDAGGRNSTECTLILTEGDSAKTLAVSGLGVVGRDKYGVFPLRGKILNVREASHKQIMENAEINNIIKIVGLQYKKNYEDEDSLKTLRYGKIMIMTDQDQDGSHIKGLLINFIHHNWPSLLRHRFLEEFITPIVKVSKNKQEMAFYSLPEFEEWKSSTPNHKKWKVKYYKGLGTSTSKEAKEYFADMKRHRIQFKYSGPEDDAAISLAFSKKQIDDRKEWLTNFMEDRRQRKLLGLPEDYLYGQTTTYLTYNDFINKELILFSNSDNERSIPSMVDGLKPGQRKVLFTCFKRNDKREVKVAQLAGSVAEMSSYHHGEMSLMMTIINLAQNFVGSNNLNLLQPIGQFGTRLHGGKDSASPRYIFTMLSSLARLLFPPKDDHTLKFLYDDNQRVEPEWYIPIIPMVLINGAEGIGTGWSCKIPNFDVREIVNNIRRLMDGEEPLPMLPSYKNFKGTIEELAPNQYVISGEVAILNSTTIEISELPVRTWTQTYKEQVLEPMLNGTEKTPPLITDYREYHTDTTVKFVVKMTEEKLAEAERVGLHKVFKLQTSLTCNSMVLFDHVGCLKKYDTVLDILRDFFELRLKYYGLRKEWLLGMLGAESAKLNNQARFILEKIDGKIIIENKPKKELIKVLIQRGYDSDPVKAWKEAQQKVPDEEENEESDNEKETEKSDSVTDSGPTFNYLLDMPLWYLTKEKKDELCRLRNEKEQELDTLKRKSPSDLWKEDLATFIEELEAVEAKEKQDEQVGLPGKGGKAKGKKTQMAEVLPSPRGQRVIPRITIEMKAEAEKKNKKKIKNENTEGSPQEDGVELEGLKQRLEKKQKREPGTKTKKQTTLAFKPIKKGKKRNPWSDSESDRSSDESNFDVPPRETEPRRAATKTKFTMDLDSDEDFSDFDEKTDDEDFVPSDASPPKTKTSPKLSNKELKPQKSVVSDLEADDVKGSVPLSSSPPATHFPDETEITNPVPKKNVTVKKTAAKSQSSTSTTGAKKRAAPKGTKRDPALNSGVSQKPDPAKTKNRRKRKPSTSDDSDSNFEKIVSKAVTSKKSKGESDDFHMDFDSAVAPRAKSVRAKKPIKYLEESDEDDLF
smiles,measurement,setting,value
c1ccc(-c2cc(-c3ccsc3)nc3c2COc2ccccc2-3)cc1,Ratio,[1],1.13
same,Ratio,[2],1.67
c1coc(-c2cc(-c3ccco3)c3oc4ccccc4c3n2)c1,Ratio,[1],1.11
same,fold change (FC),[2],0.6
c1coc(-c2cc(-c3ccoc3)c3c(n2)-c2ccccc2OC3)c1,Ratio,[1],0.89
same,Ratio,[2],1.2
c1cncc(-c2cc(-c3ccoc3)c3c(n2)-c2ncccc2CC3)c1,Ratio,[1],< 0.2
same,Ratio,[2],1.36
c1ccc2c(c1)OCc1c(-c3ccsc3)cc(-c3ccsc3)nc1-2,Ratio,[1],0.9
same,Ratio,[2],1.42
c1ccc(-c2cc(-c3cccs3)nc3c2Cc2ccccc2-3)cc1,IC50,MCF7,> 50 µM
same,inhibition,[3],0%
same,IC50,[4],> 50 µM
same,inhibition,[5],56%
same,inhibition,[6],5.8%
same,IC50,DU-145,> 50 µM
c1coc(-c2cc(-c3ccsc3)c3c(n2)-c2ccccc2C3)c1,Ratio,[1],1.19
same,Ratio,[2],< 0.2
same,IC50,MCF7,> 50 µM
same,inhibition,[7],100%
same,IC50,HeLa,> 50 µM
same,inhibition,[8],93%
same,IC50,[4],> 50 µM
same,IC50,DU-145,> 50 µM
same,inhibition,[9],0%
c1ccc(-c2cc(-c3ccoc3)c3c(n2)-c2ccccc2C3)nc1,inhibition,[10],8.6%
same,inhibition,[11],17.5%
COc1cc([C@@H]2c3cc4c(cc3[C@@H](O[C@@H]3O[C@@H]5CO[C@@H](C)O[C@H]5[C@H](O)[C@H]3O)[C@H]3COC(=O)[C@H]23)OCO4)cc(OC)c1O [ETOPOSIDE],IC50,MCF7,0.73 µM
same,IC50,HeLa,1.26 µM
same,IC50,[4],1.1 µM
c1ccc(-c2cc(-c3ccccn3)nc3c2Cc2ccccc2-3)cc1,inhibition,[10],0%
same,inhibition,[11],12.3%
c1csc(-c2cc(-c3ccsc3)nc3c2Cc2ccccc2-3)c1,IC50,MCF7,> 50 µM
same,IC50,[4],> 50 µM
same,inhibition,[5],17.8%
same,inhibition,[6],4.1%
same,IC50,DU-145,> 50 µM
c1coc(-c2cc(-c3cccs3)nc3c2CCc2ccccc2-3)c1,Ratio,[1],< 0.2
same,Ratio,[2],0.97
CC[C@@]1(O)C(=O)OCc2c1cc1n(c2=O)Cc2cc3ccccc3nc2-1 [CAMPTOTHECIN],IC50,MCF7,0.08 µM
same,IC50,[4],0.26 µM
same,IC50,DU-145,0.11 µM
c1ccc(-c2cc(-c3cccs3)nc3c2Cc2ccccc2-3)nc1,IC50,MCF7,43.3 µM
same,IC50,[4],9.63 µM
same,inhibition,[5],18.1%
same,inhibition,[6],4.5%
same,IC50,DU-145,> 50 µM
c1ccc(-c2cc(-c3ccco3)nc3c2oc2ccccc23)cc1,Ratio,[1],1.11
same,Ratio,[2],< 0.2
c1ccc(-c2cc(-c3ccsc3)nc3c2Cc2ccccc2-3)nc1,IC50,MCF7,> 50 µM
same,IC50,[4],> 50 µM
same,inhibition,[5],3.2%
same,inhibition,[6],3.5%
same,IC50,DU-145,> 50 µM
COc1cccc2c1C(=O)c1c(O)c3c(c(O)c1C2=O)C[C@@](O)(C(=O)CO)C[C@@H]3O[C@H]1C[C@H](N)[C@H](O)[C@H](C)O1 [DOXORUBICIN],IC50,MCF7,0.4 µM
same,IC50,[4],1.08 µM
